EBNA-1 inh: EBNA-1 DNA-binding inhibitors, primary screen, biochemical, fluorescence polarization; inhibition, % at 14.8 µM; 0.34% of 300,000 active; in the data active means inhibition above about 28%
GSTO1 counter: inhibitors of recombinant GSTO1, primary screen, counter-screen for RBBP9 inhibitor project, biochemical, fluorescence polarization; Glutathione S-transferase omega-1 (Homo sapiens), P78417; activity-based probe fluorescence polarization; inhibition, % at 5.96 µM; 1.1% of 300,000 active;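 active means inhibition above the campaign mean inhibition plus 3 SD, cut at about 35% in these data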;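 further: 0% = GSTO1-1 with DMSO and 100% = wells lacking GSTO1-1 enzyme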
Apaf-1 inh: inhibitors of human Apaf-1 apoptosome, primary screen, biochemical, DEVD-Rh110 fluorescence, uHTS; reconstituted apoptosome caspase-3 activity; 0.71% of 330,000 active; inhibition, % at 20 µM; Apoptotic protease-activating factor 1 (Homo sapiens), O14727; active means inhibition of at least 40% at 20 µM;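 further: plate controls were DMSO wells for no effect and DEVD-CHO caspase inhibitor wells for full effect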
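Material: reconstituted apoptosome with Apaf-1, cytochrome c, caspase-9, procaspase-3, dATP. Technique: Rh110 fluorescence intensity. Buffer or medium: pH 7.5 Hepes buffer with CHAPS, BSA, DTT. Times: 30 min plus 50 min, RT.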
proCasp3 act: activators of human procaspase-3 D3A mutant, primary screen, biochemical, absorbance, PC-3 D3A mutant, single concentration; recombinant procaspase-3 D3A, Ac-DEVD-pNA absorbance 405 nm; activation, % at 8.5 µM; Caspase-3 (Homo sapiens), P42574; 0.11% of 330,000 active; AID 463141, 2010;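 active means activation above the mean of all tested compounds plus 3 SD, cut at about 21% in these data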;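 further: 0% = DMSO alone and 100% = DMSO wells spiked with extra 5 µM PC-3 D3A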
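Test system: Procaspase-3 D3A mutant, all three cleavage aspartates alanine | Dosing: Single dose, 8.5 µM nominal compound, 0.8% DMSO | Schedule: 1 h preincubation, 2 h reaction | Technique: 405 nm absorbance of p-nitroaniline, reads at 0 and 120 min | Repeats: One well per compound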
ZTA counter: blocks Epstein-Barr virus ZTA, an EBNA-1 counter-screen. inhibition, % at 11 µM. ZTA-DNA binding, fluorescence polarization. 0.15% of 320,000 active. P03206; in the data active means inhibition above about 33%
procasp7 counter: procaspase-7 activators, primary screen, counter-screen for procaspase-3 activator project, biochemical, absorbance, HTS, human. activation, % at 8.5 µM. 0.093% of 330,000 active. AID 463210, 2010. recombinant procaspase-7, Ac-DEVD-pNA absorbance 405 nm; D23A/D198A/D206A triple mutant, cannot self-cleave; scale: DMSO 0, 5 µM enzyme 100. Caspase-7 (Homo sapiens), P55210;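 active means percent activation above the screen-wide mean plus 3 SD, cut at about 25% in these data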
Target sequence (P55210 whole entry D23A/D198A/D206A): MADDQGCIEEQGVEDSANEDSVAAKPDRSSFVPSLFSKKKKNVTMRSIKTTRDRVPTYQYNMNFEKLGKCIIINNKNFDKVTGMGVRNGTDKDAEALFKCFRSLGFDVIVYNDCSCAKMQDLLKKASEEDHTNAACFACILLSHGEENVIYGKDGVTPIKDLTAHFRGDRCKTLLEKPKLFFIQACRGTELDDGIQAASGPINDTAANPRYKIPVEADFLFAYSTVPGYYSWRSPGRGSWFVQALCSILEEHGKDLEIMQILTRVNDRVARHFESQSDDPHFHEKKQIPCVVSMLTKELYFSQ
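Assay system: Uncleavable procaspase-7 mutant enzyme; Input: 2 µM procaspase-7 mutant as dispensed; Also added: DEVD-pNA substrate; Medium: Zinc-free HEPES pH 7.4 with 300 mM NaCl, 0.01% Triton X-100; Timing: 1 h compound preincubation, 2 h substrate cleavage, 25 °C; Measured by: Epi-absorbance of released pNA at 405 nm, two timepoints.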
* hit, by the source's call. Hits are enriched below; roughly 1.8% of the tested compounds scored in any of these assays.

Results for Cn1ccnc1SCC(=O)NC1(C#N)CCCCC1 ?
EBNA-1 inh: 12.4; GSTO1 counter: 5.0; Apaf-1 inh: 2.6; proCasp3 act: 7.2; ZTA counter: -5.8; procasp7 counter: 2.0

Results for CC1CCCCC1NC(=O)CCn1ccc2cc(S(=O)(=O)N3CCCC3)ccc21 (configuration not stated) ?
EBNA-1 inh: -4.1; GSTO1 counter: 2.4; Apaf-1 inh: 9.9; proCasp3 act: 0.1; ZTA counter: 4.4; procasp7 counter: 7.8

Results for O=C(CN(c1ccccc1)S(=O)(=O)c1ccccc1)N/N=C/c1ccc(OC2CSC2)cc1 ?
EBNA-1 inh: 55.3*; GSTO1 counter: 0.1; Apaf-1 inh: 5.3; proCasp3 act: -0.8; ZTA counter: 3.9; procasp7 counter: -1.6

How did CCOc1ccc(NC(=O)CN(C)C(=O)c2ccccc2OCc2cccc(C)c2)cc1OCC do in these assays?
Apaf-1 inh: 46.1*; proCasp3 act: -5.4; ZTA counter: 4.4; procasp7 counter: -8.4

What do the screens show for `CN(C(=O)COC(=O)c1ccc2ccccc2n1)C1CCS(=O)(=O)C1` (configuration not stated)?
EBNA-1 inh: active; GSTO1 counter: -1.6; Apaf-1 inh: -4.3; proCasp3 act: -0.8; ZTA counter: active; procasp7 counter: 2.6

What do the screens show for `COc1ccccc1/C=C(/CC(=O)NCc1ccc2c(c1)OCO2)c1nc2ccccc2s1`?
EBNA-1 inh: 36.4*; GSTO1 counter: -2.5; Apaf-1 inh: 20.3; proCasp3 act: -8.1; ZTA counter: -1.3; procasp7 counter: 3.8

How did CC(=O)N(C)c1ccc(N=Cc2cc3c(cc2[N+](=O)[O-])OCO3)cc1 do in these assays?
EBNA-1 inh: 3.3; GSTO1 counter: 11.6; Apaf-1 inh: 64.9*; proCasp3 act: -6.1; ZTA counter: -4.2; procasp7 counter: -6.5

How did c1ccc(C2Nc3cccc4cccc(c34)N2)cc1 do in these assays?
EBNA-1 inh: 0.8; GSTO1 counter: 36.3*; Apaf-1 inh: 20.4; proCasp3 act: 0.8; ZTA counter: -13.6; procasp7 counter: 0.8

What do the screens show for `COC(=O)CCC(C)N1CCC(Oc2ccc(C(=O)NCc3ccccn3)cc2)CC1` (configuration not stated)?
Apaf-1 inh: 1.3

How did COc1cc(/C=C2/C(=O)N(c3ccc(C(=O)O)cc3)N=C2C)cc(OC)c1O do in these assays?
Apaf-1 inh: 77.6*

How did COc1cc(NC(=O)CN2C(=O)COc3ccc(S(=O)(=O)N4CCOCC4)cc32)cc(OC)c1 do in these assays?
EBNA-1 inh: -9.6; GSTO1 counter: -9.7; Apaf-1 inh: -1.9; proCasp3 act: 3.1; ZTA counter: -8.4; procasp7 counter: 1.0

What do the screens show for `O=C(CN1CCN(Cc2ccccc2)CC1)Nc1nnc(C(F)(F)F)s1`?
EBNA-1 inh: 1.0; GSTO1 counter: 7.2; Apaf-1 inh: 10.8; proCasp3 act: -0.4; ZTA counter: -4.8; procasp7 counter: 4.4

Results for COc1ccc2[nH]c3c(=O)n(/N=C/c4ccc(OC)c(CN5CCCC5)c4)c(C)nc3c2c1 ?
EBNA-1 inh: 1.6; GSTO1 counter: 7.0; Apaf-1 inh: 43.1*; proCasp3 act: 0.2; ZTA counter: 0.0; procasp7 counter: 10.4

Results for O=C(NNC(=O)c1ccc(S(=O)(=O)N2CCCCC2)cc1)c1ccc(F)cc1 ?
EBNA-1 inh: 4.4; GSTO1 counter: 0.4; Apaf-1 inh: -0.3; proCasp3 act: 7.7; ZTA counter: -14.2; procasp7 counter: 3.0

What do the screens show for `CN(CC(=O)Nc1cccc(F)c1)C(=O)c1cc([N+](=O)[O-])ccc1N1CCCCC1`?
EBNA-1 inh: -8.8; GSTO1 counter: -1.5; Apaf-1 inh: 29.6; proCasp3 act: -14.0; ZTA counter: -12.7; procasp7 counter: -12.1

How did CC(C(=O)c1ccccc1)[n+]1cccc(Br)c1 (configuration not stated) do in these assays?
EBNA-1 inh: -2.3; GSTO1 counter: 3.7; Apaf-1 inh: -5.7; proCasp3 act: -5.1; ZTA counter: -8.6; procasp7 counter: 3.0
